Reference: ChEMBL document CHEMBL1795206, “Selective non zinc binding inhibitors of MMP13” (Bioorg Med Chem Lett, 2011)

What was measured:
[1] = Chemical stability of the compound assessed as half life at pH 4 to 10; assay type: physicochemical; details: buffer
[2] = Photolytic stability of the compound in phosphate buffer at pH 7 up to 4 hrs by LC-UV-MS analysis; assay type: physicochemical; details: pH 7, 4 h
[3] = Intrinsic clearance in human liver microsomes; assay type: ADME, Microsome
[4] = Intrinsic clearance in Sprague-Dawley rat hepatocytes measured per 10^6 cells; assay type: ADME, cell-based, Liver, Hepatocyte
[5] = Clearance in rat at 2 mg/kg, iv; assay type: ADME, organism-based; set-up: dose 2 mg/kg, route intravenous; details: in vivo
Procedure, shortened: (§1)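 Rats dosed intravenously at 2 mg/kg, n = 2 animals. Clearance is reported in ml/min/kg, half-life in h and steady-state volume of distribution in l/kg.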

[6] = Half life in rat at 2 mg/kg, iv; assay type: ADME, organism-based; set-up: dose 2 mg/kg, route intravenous; details: in vivo; procedure, shortened: as §1
[7] = Volume of distribution at steady state in rat at 2 mg/kg, iv; assay type: ADME, organism-based; set-up: dose 2 mg/kg, route intravenous; details: in vivo, read-out: Vdss; procedure, shortened: as §1

SMILES | half-life [1] [days] | Stability [2] | further results
Cc1ccc(Oc2ccc(C(=O)NCc3ccncc3)cc2)cc1 | > 41.7 | – | –
O=C(NCc1ccncc1)c1ccc(Oc2ccccc2)cc1 | > 41.7 | Stable | –
O=C(NCc1ccncc1)c1ccc(OCc2ccccc2)cc1 | > 41.7 | Stable | –
O=C(NCc1ccncc1)c1ccc(Oc2ccc(C#C[C@]3(O)CN4CCC3CC4)cc2)cc1 | > 41.7 | Stable | –
Cc1ccc(Oc2ccc(C(=O)NCc3cccnc3)cc2)cc1 | > 41.7 | – | –
Cc1ccc(Oc2ccc(C(=O)NCc3ccccc3)cc2)cc1 | > 41.7 | – | –
COc1cccc(CNC(=O)c2ccc(Oc3ccc(C)cc3)cc2)c1 | > 41.7 | – | –
Cc1ccc(Oc2ccc(C(=O)N(C)Cc3ccncc3)cc2)cc1 | > 41.7 | – | –
Cc1ccc(Oc2ccc(C(=O)NCCc3ccncc3)cc2)cc1 | > 41.7 | – | –
Cc1ccc(Oc2ccc(C(=O)NCC3CCCCC3)cc2)cc1 | > 41.7 | – | –
Cc1ccc(Oc2ccc(C(=O)NCCO)cc2)cc1 | > 41.7 | – | –
Cc1ccc(Oc2ccc(C(=O)NCCCN(C)C)cc2)cc1 | > 41.7 | Stable | –
CNC(=O)c1ccc(Oc2ccc(C)cc2)cc1 | > 41.7 | Stable | –
COc1ccc(C(=O)NCc2ccncc2)cc1 | > 41.7 | Stable | –
O=C(NCc1ccncc1)c1ccc(-c2ccccc2)cc1 | > 41.7 | Stable | –
O=C(NCc1ccncc1)c1ccc(OCCc2ccccc2)cc1 | > 41.7 | Stable | –
O=C(NCc1ccncc1)c1ccc(Oc2ccc([N+](=O)[O-])cc2)cc1 | > 41.7 | Stable | –
COc1cc(Oc2ccc(C(=O)NCc3ccncc3)cc2)ccc1[N+](=O)[O-] | > 41.7 | Stable | –
N#Cc1ccccc1Oc1ccc(C(=O)NCc2ccncc2)cc1 | > 41.7 | Stable | –
CNC(=O)c1ccc(Oc2ccc(C(=O)NCc3ccncc3)cc2)cc1 | > 41.7 | Stable | –
O=C(NCc1ccncc1)c1ccc(Oc2ccc(/C=C/C3=CN4CCC3CC4)cc2)cc1 | > 41.7 | Stable | –
O=C(NCc1ccncc1)c1ccc(Oc2ccc(C#C[C@@]3(O)CN4CCC3CC4)cc2)cc1 | > 41.7 | Stable | –
O=C(NCc1ccncn1)c1ccc(Oc2ccc(C#C[C@]3(O)CN4CCC3CC4)cc2)cc1 | > 41.7 | Stable | microsomal CLint [3]: < 2 µL/min/mg; hepatocyte CLint [4]: 3 µL/min/1e6 cells; clearance [5]: 17 mL/min/kg; half-life [6]: 0.1 days; Vd [7]: 2.4 L/kg
O=C(NCc1ccncn1)c1ccc(Oc2ccc(C#C[C@@]3(O)CN4CCC3CC4)cc2)cc1 | > 41.7 | Stable | –
O=C(NCc1ccncn1)c1ccc(Oc2ccc(CCC3(O)CN4CCC3CC4)cc2)cc1 (stereo not given) | > 41.7 | Stable | –
O=C(NCc1ccncn1)c1ccc(Oc2ccc(/C=C/C3(O)CN4CCC3CC4)cc2)cc1 (stereo not given) | > 41.7 | Stable | –
COC1(C#Cc2ccc(Oc3ccc(C(=O)NCc4ccncn4)cc3)cc2)CN2CCC1CC2 (stereo not given) | > 41.7 | Stable | –
O=C(NCc1ccncn1)c1ccc(Oc2ccc(/C=C/C3=CN4CCC3CC4)cc2)cc1 | > 41.7 | Stable | –
O=C(NCc1ccncc1)c1ccc(Oc2ccc(C#CC3(O)CN4CCC3CC4)cc2)cc1 (racemic) | > 41.7 | Stable | –
